# Compounds with a hit are over-represented: about 1.8% of the library has one in this group of screens.
# TDP2 absorb = human TDP2 enzyme inhibitors, primary screen, biochemical, epi absorbance, recombinant enzyme; inhibition, % at 12.8 µM; 370,000 tested, 0.34% active; Tyrosyl-DNA phosphodiesterase 2 (Homo sapiens), O95551; AID 720702, 2013; T5PNP hydrolysis, p-nitrophenol absorbance 415 nm;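 active = inhibition above the mean of all tested compounds plus 3 SD, set per campaign, cut at about 25% in these data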
#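 System – recombinant human TDP2 · Amount – 120 nM TDP2 per well · Buffer or medium – Mg2+-containing Tris-HCl buffer, pH 7.5 · Reagent – T5PNP substrate, 5 mM · Dosing – 12.8 µM single point, 1% DMSO · Incubation – 2 h at 37 °C · Measured by – epi absorbance · Read-out basis – percent inhibition · Benchmarks – high control without enzyme, low control DMSO plus TDP2 · Repeats – singlicate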
# UHRF1 binding = UHRF1 methylated DNA binding inhibitors, primary screen, counter-screen for MBD2 inhibitor project, biochemical, TR-FRET, human UHRF1, single concentration. E3 ubiquitin-protein ligase UHRF1 (Homo sapiens), Q96T88. UHRF1 binding to methylated oligo. inhibition, % at 4.4 µM. 370,000 tested, 0.75% active; in the data active = inhibition above about 21%;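 note: UHRF1 SRA domain binding a hemimethylated CpG hairpin DNA probe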
# MBD2 DNA inh = inhibitors of MBD2 binding to methylated DNA, primary screen, biochemical, TR-FRET, DNA-binding domain, human | 370,000 tested, 0.31% active | inhibition, % at 4.4 µM | MBD2 binding to methylated oligonucleotide | Methyl-CpG-binding domain protein 2 (Homo sapiens), Q9UBB5; in the data active = inhibition above about 13%
# Target sequence (Q9UBB5 whole entry, looked up, the tested form may be a part): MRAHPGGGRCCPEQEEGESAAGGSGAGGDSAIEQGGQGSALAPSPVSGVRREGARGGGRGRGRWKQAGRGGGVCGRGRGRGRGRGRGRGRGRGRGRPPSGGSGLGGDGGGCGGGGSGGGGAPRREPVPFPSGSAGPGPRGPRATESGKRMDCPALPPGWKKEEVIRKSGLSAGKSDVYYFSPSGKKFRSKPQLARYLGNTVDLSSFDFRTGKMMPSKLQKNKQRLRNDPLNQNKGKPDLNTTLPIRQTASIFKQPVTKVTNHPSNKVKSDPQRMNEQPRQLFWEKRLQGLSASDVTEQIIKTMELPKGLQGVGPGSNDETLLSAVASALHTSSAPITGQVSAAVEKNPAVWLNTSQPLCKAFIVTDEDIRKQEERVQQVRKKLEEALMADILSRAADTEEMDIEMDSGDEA
# core dimer inh = inhibitors of HCV core protein dimerization, primary screen, biochemical, TR-FRET, high-throughput; TR-FRET GST/Flag-core106 dimerization, 1536-well; inhibition, % at 5 µM; 300,000 tested, 0.33% active; AID 1899, 2009;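 active = inhibition above the mean of all tested compounds plus 3 SD, set per screening campaign, cut at about 45% in these data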
#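 Material: GST/Flag-tagged HCV core106 proteins. Incubation: 4 h, 22.5 °C incubation. Read-out basis: inhibition (%) from 671 over 617 nm ratio. Measured by: TR-FRET, excitation 340 nm, emission 617 and 671 nm.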
# LEDGF integ inh = blockers of LEDGF/p75-dependent integrase strand transfer – biochemical, TR-FRET, high throughput, primary screen | HIV-1 integrase (with human LEDGF/p75) | TR-FRET IN-LEDGF/p75 DNA integration, Eu/Cy5 | inhibition, % at 3.7 µM | 370,000 tested, 0.64% active | AID 743269, 2014;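 active = inhibition above the screen-wide mean plus 3 SD, cut at about 13% in these data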;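 note: signal is the Cy5 over europium emission ratio at 671 and 618 nm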
# A number is an active result; n = inactive; x = no result given.
SMILES,TDP2 absorb,UHRF1 binding,MBD2 DNA inh,core dimer inh,LEDGF integ inh
CNC(=O)COC(=O)c1cc(SC)ccc1Cl,n,26.4,n,n,n
CCOc1ccc(S(=O)(=O)N2CCN(Cc3ccco3)CC2)cc1,n,27,n,n,n
C=CCn1c(SCC(=O)NC2CCS(=O)(=O)C2)nc2scc(C3CC3)c2c1=O (configuration not stated),n,n,n,n,n
O=C(CCNS(=O)(=O)c1ccccc1)N1CCOCC1,n,n,n,n,n
COc1ccc(-c2cc(-c3ccccc3)nc(Cl)n2)cc1OC,n,30,n,n,n
COc1c2occc2cc2ccc(=O)oc12,n,n,n,n,n
COc1ccc(S(=O)(=O)NCc2ccccn2)cc1NC(=O)c1ccccc1,n,35.5,n,n,n
CCCN(C)C[C@H]1OCc2cnnn2CCCC(=O)N([C@H](C)CO)C[C@@H]1C,n,23.2,n,x,n
Cc1ccc(-c2csc(NC(=O)c3ccc(C)o3)n2)cc1,n,n,n,n,n
C=CCn1c(SCC(=O)c2ccc(CNC(C)=O)o2)nc2scc(C3CC3)c2c1=O,n,n,n,48,n
OC12CC3C[C@H](C1)C(N1CCOCC1)[C@@H](C3)C2 (some centres not stated),n,52,n,n,n
COc1ccccc1OCC(=O)NCCSCc1ccccc1Cl,n,24.8,n,n,n
COc1ccc(C)cc1S(=O)(=O)N(CC(=O)Nc1cccc([N+](=O)[O-])c1)c1ccccc1,n,31.5,n,n,n
COC(=O)C1CN(Cc2ccc(F)cc2)CCS(=O)(=O)N1Cc1cn(Cc2ccccc2)nn1 (configuration not stated),n,n,n,x,n
COCCCNCCCCOc1ccc(OCc2ccccc2)cc1,n,n,n,n,n
N#C/C(=C\c1c(N2CCCCCC2)nc2ccccn2c1=O)C(=O)NC1CCS(=O)(=O)C1 (configuration not stated),n,24,n,n,n
O=C(Cc1ccc(Cl)cc1Cl)NCc1cccnc1,n,21,n,n,n
CCC(=O)N(Cc1cc(=O)[nH]c2ccccc12)c1ccccc1C,n,38.1,n,n,n
Nn1c(SCC(=O)NC2CCCCC2)nnc1-c1n[nH]c2c1CCC2,n,n,n,x,n
C#CCNC(=O)C[C@@H]1C(=O)N2CCCC3=C2[C@@]1(C(=O)OC)CCCC3,n,n,n,x,n
COc1cccc(C2c3c(ncn(-c4ccccc4)c3=N)Oc3ccc4ccccc4c32)c1OC (configuration not stated),n,n,n,x,n
CC1Cc2ccccc2N1C(=O)c1ccc2snnc2c1 (configuration not stated),n,n,n,n,n
C[C@@H]1CN([C@@H](C)CO)C(=O)CCCn2nncc2CO[C@H]1CN(C)C(=O)Nc1cccc2ccccc12,n,24.2,n,x,n
CN1CCC(N[C@@H](Cc2c[nH]c3ccccc23)C(=O)NCCCc2ccccc2)(C(=O)NCCc2c[nH]c3ccccc23)CC1,n,n,n,x,n
COc1ccc(-c2cccc3[nH]c4c(c23)CCN2C(=O)[C@H]3[C@H](C)ON(C)[C@H]3C[C@@H]42)cc1,n,n,n,x,n
SMILES,TDP2 absorb,UHRF1 binding,MBD2 DNA inh,core dimer inh,LEDGF integ inh
COc1ccc(/C=C/C(=O)NCC(=O)N2CCC(N(C)CCN3CCOCC3)CC2)cc1OC,n,22,n,n,n
COCC(=O)N(c1ccc(C(C)(C)C)cc1)C(C(=O)NC(C)(C)C)c1cccnc1 (configuration not stated),n,n,n,x,n
O=c1c2c3c(sc2n2cnnc2n1Cc1ccccc1)CN(Cc1ccccc1)CC3,n,n,n,51.0,n
O=C(c1ccco1)N(Cc1cccc(F)c1)C1CCS(=O)(=O)C1 (configuration not stated),n,21,n,n,n
COC(=O)[C@]12C[C@H](CC(=O)N3CCCCC3)C(=O)N(Cc3cccc4ccccc34)C1=C[C@H](C1CCCC1)O[C@@H]2C,n,n,n,x,n
CN(C)CC(=O)N[C@@H]1CC[C@@H](CC(=O)NCCN2CCCCC2)O[C@@H]1CO,n,n,n,x,n
COc1ccccc1C1CC(=O)NC(C)=C1C(=O)OCC(C)C (configuration not stated),n,n,n,n,n
Cc1cc(C2=NNC(=NC3CCCCC3)SC2)c(C)n1-c1c(C)n(C)n(-c2ccccc2)c1=O,n,n,n,65,n
CC1=[N+](C)c2c(ccc3cccnc23)C1(C)C,38,n,n,x,n
O=C(COC(=O)c1ccc([N+](=O)[O-])s1)Nc1ccc(Cl)cn1,n,n,n,n,n
COc1cc(OC)c(NC(=O)c2ccc3c(SCC(=O)O)c4c(nc3c2)CCCC4)cc1Cl,n,n,n,46.9,n
C[C@@H]1ON(C)[C@H]2C[C@H]3c4[nH]c5cccc(-c6ccccc6F)c5c4CCN3C(=O)[C@@H]12,n,n,n,x,n
Cc1cccc(CSc2nc3c(c(=O)[nH]2)CCC3)c1,n,n,n,n,n
O=C(C[n+]1cc(-c2ccc(F)cc2)n2c1CCC2)Nc1nc(-c2ccccc2)cs1,n,44,n,n,n
O=C(CNC(=O)c1ccc(-c2ccccc2)cc1)OCc1ccc(Br)cc1,n,25.6,n,x,n
Cc1nn(C(C)c2nc(-c3ccccc3)no2)c(C)c1[N+](=O)[O-] (configuration not stated),n,33.3,n,n,n
COC(=O)C1CN(Cc2ccc(F)cc2)CCS(=O)(=O)N1Cc1ccc(OC)cc1 (configuration not stated),n,n,n,x,n
COc1ccc(S[C@]2(C(=O)N3CCOCC3)CC(=O)N(c3ccccc3)[C@@H]2c2ccc(OC)cc2)cc1,n,n,n,x,n
CC(C)Cc1cc(C(=O)Nc2ccc(F)cc2F)no1,n,24.2,n,n,n
CN(C)c1ncnc2c1ncn2[C@H]1CN(Cc2ccc(F)cc2)C[C@@H](CO)O1,n,n,n,x,n
CC(=O)c1cccc(NC(=O)C2(c3ccccc3)CC2(Cl)Cl)c1 (configuration not stated),n,25.2,n,n,n
C/C(CC(=O)Nc1ccc(N(C)C)cc1)=N\NC(=O)Cc1csc(N)n1,n,n,n,n,21
Cn1c(SCC(=O)Nc2sccc2C#N)nnc1C1CC1,n,27,n,x,n
O=C(CN1CCN(c2ccccc2)CC1)NCc1ccc(F)cc1,n,n,n,n,n
CCn1c(SCC(=O)Nc2cccc3ccccc23)nnc1-c1cccs1,n,n,n,x,n
CC1(C)Cc2cccc(OCC(=O)OCC(=O)NCc3ccc(F)cc3)c2O1,n,n,n,n,n

# Screening data as filed in PubChem.
